Assay outcomes: PubChem, several laboratories
Compounds with a hit are over-represented: about 1.8% of the library has one in this group of screens.
CAL PDZ FP-1: blocks peptide binding to the human CAL PDZ domain. Q9HD26. purified CAL PDZ, TMR-peptide fluorescence polarization, 1 h. inhibition, % at 24.9 µM. actives 0.92% (n = 300,000);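 active = mean inhibition of at least 30% with at least half of replicates also reaching 30%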;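 also: 0% = DMSO neutral control and 100% = excess unlabeled competitor peptide PRC23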
Tn7 DDE FP: DD(E)-Tn7 binding inhibition, primary FP screen. P02675. AID 720508. inhibition, % at 8.3 µM. FP displacement of FITC-Tn7 peptide from fibrin DD(E); 0% = median of compound wells per plate. actives 0.13% (n = 370,000);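 active = inhibition above the mean of compounds falling within the control limits plus 3 SD of them, cut at about 14% in these data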;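 also: 0% = plate median of compound wells and 100% = 10 µM Aha-Tn7 peptide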
Target sequence (P02675 whole entry, looked up): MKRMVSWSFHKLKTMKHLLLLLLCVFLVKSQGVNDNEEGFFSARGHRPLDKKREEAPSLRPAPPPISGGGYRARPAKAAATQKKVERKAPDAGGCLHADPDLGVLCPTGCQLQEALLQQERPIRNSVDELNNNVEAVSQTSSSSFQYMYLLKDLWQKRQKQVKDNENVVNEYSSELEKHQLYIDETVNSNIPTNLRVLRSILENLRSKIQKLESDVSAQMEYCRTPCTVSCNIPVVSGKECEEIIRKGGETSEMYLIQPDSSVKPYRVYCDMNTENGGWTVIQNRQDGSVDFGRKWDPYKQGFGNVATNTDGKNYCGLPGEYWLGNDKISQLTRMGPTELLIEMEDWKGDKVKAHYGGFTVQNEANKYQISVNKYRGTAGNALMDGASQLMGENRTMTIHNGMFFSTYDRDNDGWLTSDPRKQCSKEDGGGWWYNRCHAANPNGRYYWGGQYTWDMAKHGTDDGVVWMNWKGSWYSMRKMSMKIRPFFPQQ
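Assay system: Fibrin-DD(E) protein isolated from polymerized human fibrin clots; read-out basis: percent inhibition; medium: Tris/NaCl/CaCl2 buffer, pH 7.8; signal: FP measurement; incubation: 10 min plus 3 h, room temperature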
ARNT TACC3 PPI: ARNT/TACC3 interaction disruption | Q9Y6A5 | AlphaScreen His-ARNT PAS-B/GST-TACC3 binding, luminescence; TACC3 fragment carries E629A point mutation | inhibition, % at 9.99 µM | actives 0.66% (n = 390,000) | AID 623870;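 active = mean inhibition of replicates at least 50% and at least half of replicates each reaching 50%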;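 also: 0% = complete ARNT plus TACC3 wells and 100% = ARNT alone without TACC3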
CAL PDZ FP-2: inhibitors of human CAL PDZ peptide binding | purified CAL PDZ, TMR-peptide fluorescence polarization, 1 h | inhibition, % at 20 µM | actives 0.02% (n = 330,000) | AID 504414;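 active = highest replicate inhibition of at least 40%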;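 also: plate controls were DMSO neutral control wells for no effect and unlabeled competitor peptide control wells for full effect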
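material = purified tagged CAL PDZ domain construct (CerCALP) | buffer or medium = sodium phosphate/NaCl buffer pH 7.4 with TCEP, IgG, Thesit | reagent = TMR-labelled reporter peptide T*-PRC34 bound in PDZ groove | incubation = 1 h room-temperature incubation prior to read | measured by = fluorescence polarization (mP) | evaluation = percent inhibition from loss of millipolarization | control set = unlabelled peptide and DMSO controls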
Tn6 DDE FP: inhibitors of Tn6 peptide binding to human fibrin DD(E); P02675; Fibrin DD(E) TRITC-Tn6 fluorescence polarization displacement; inhibition, % at 8.3 µM; actives 0.21% (n = 370,000);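 active = inhibition above a per-campaign cutoff: mean of compounds within control limits plus 3 SD, cut at about 15% in these data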;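 also: 0% = median of all compound wells on the plate and 100% = blocking peptide control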
GRK2 aptamer HTS: blocks RNA aptamer binding to human GRK2. bead flow cytometry, FAM-aptamer displacement from GRK2. actives 0.59% (n = 330,000). inhibition of aptamer binding, % at 10 µM. P25098. AID 488847;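 active = inhibition of aptamer binding above 40%, roughly 3 SD of noise, on plates passing a quality check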;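 also: median bead fluorescence of bound FAM aptamer so fluorescent compounds give negative values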
GRK2 inh confirm: confirmation of human GRK2 inhibitors displacing RNA aptamer. shares compounds with GRK2 aptamer HTS. bead-bound GRK2, FAM-aptamer displacement, flow cytometry. aptamer displacement, % at 10 µM. actives 4% (n = 2,000);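 active = aptamer displacement above 40%, near three times the noise of non-fluorescent compounds, on plates passing quality checks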;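 also: negative values mostly reflect intrinsic compound fluorescence rather than true enhancement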
Aptamer quench SP: quenches fluorescent RNA aptamer, GRK2 hit artifact. fluorescence response (% of DMSO), % at 10 µM. Carboxyfluorescein RNA aptamer on beads, flow cytometry quenching; hits give low values. shares compounds with GRK2 aptamer HTS. 2,000 tested, under 10 active. AID 504580;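 active = compounds that quench the bead-bound fluorescent RNA probe, cutting fluorescence to under half of the solvent control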;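 also: counterscreen run without GRK2 so only probe quenching by compound is measured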
Numbers without * were called inactive.

For Cc1nnc(NC(=O)CCS(=O)(=O)c2ccccc2)s1 the results were CAL PDZ FP-1 -4.5, Tn7 DDE FP -2.5, CAL PDZ FP-2 -3.0, Tn6 DDE FP -3.4, GRK2 aptamer HTS 9.0, GRK2 inh confirm 2.1 and Aptamer quench SP 99.7.
For C[C@H]1CN([C@@H](C)CO)C(=O)c2cccc(NC(=O)C3CC3)c2O[C@@H]1CN(C)Cc1ccc2c(c1)OCO2 the results were ARNT TACC3 PPI -3.9.
For COc1ccc(CNC(=O)COC(=O)CN2C(=O)C3CC=CCC3C2=O)cc1 (stereo not drawn) the results were Tn7 DDE FP 3.9, ARNT TACC3 PPI -4.1, CAL PDZ FP-2 0.4, Tn6 DDE FP -4.6 and GRK2 aptamer HTS 6.0.
`C=CCN1C(=O)/C(=C/c2ccc(-c3ccc(F)cc3)o2)SC1=S` gave Tn7 DDE FP 1.5, ARNT TACC3 PPI 1.2, CAL PDZ FP-2 0.0, Tn6 DDE FP -1.3, GRK2 aptamer HTS 43.0*, GRK2 inh confirm 28.7 and Aptamer quench SP 103.5.
Screening COC(=O)[C@]12C[C@H](CC(=O)NCC34CC5CC(CC(C5)C3)C4)C(=O)N(Cc3ccc(Cl)cc3Cl)C1=C[C@H](C1CCCC1)O[C@@H]2C returned Tn7 DDE FP -0.1 and Tn6 DDE FP -2.1.
For NNC(=O)c1ccc(CSc2cccc3cccnc23)cc1 the results were CAL PDZ FP-1 -2.0, Tn7 DDE FP -1.5, ARNT TACC3 PPI -3.1, CAL PDZ FP-2 -1.8, Tn6 DDE FP -4.3 and GRK2 aptamer HTS 0.0.
CC(=O)Nc1ccc(OCC(=O)NCc2ccccc2)cc1 was read as CAL PDZ FP-1 -2.6, Tn7 DDE FP 4.2, CAL PDZ FP-2 -2.9, Tn6 DDE FP 0.5, GRK2 aptamer HTS 100.0*, GRK2 inh confirm -0.3 and Aptamer quench SP 91.2.
For O=C(O)c1ccc(-n2c(-c3cc(-c4ccco4)[nH]n3)n[nH]c2=S)cc1 the results were CAL PDZ FP-1 -1.9, Tn7 DDE FP -1.2, ARNT TACC3 PPI 15.5, CAL PDZ FP-2 0.0, Tn6 DDE FP 9.5, GRK2 aptamer HTS 80.0*, GRK2 inh confirm 4.1 and Aptamer quench SP 99.0.
`CCOC(=O)CC(=O)CSc1ccc2nnc(-c3ccc(C)cc3)n2n1` gave CAL PDZ FP-1 3.0, Tn7 DDE FP 0.5, ARNT TACC3 PPI 0.4, CAL PDZ FP-2 -1.2, Tn6 DDE FP 4.7, GRK2 aptamer HTS 100.0*, GRK2 inh confirm -1.7 and Aptamer quench SP 97.7.
O=C(CSc1nnc(CNC(=O)c2ccco2)o1)Nc1ccc(Cl)cc1 was read as CAL PDZ FP-1 -1.8, Tn7 DDE FP 4.1, ARNT TACC3 PPI 0.9, CAL PDZ FP-2 -1.5, Tn6 DDE FP -0.5 and GRK2 aptamer HTS 4.0.
Screening CC(C)c1onc(C(=O)NC2CCCC2)c1[N+](=O)[O-] returned CAL PDZ FP-1 -1.9, Tn7 DDE FP 10.9, ARNT TACC3 PPI -0.6, CAL PDZ FP-2 -1.1, Tn6 DDE FP 0.0 and GRK2 aptamer HTS 3.0.
Cc1cc(-c2nc(-c3ccncc3)no2)ccc1[N+](=O)[O-] was read as CAL PDZ FP-1 -2.2, Tn7 DDE FP -4.8, ARNT TACC3 PPI -37.1, CAL PDZ FP-2 0.1, Tn6 DDE FP -7.1, GRK2 aptamer HTS 25.0, GRK2 inh confirm 0.1 and Aptamer quench SP 102.0.
`O=C(N/N=C\c1cc([N+](=O)[O-])ccc1N1CCOCC1)c1ccccn1` gave Tn7 DDE FP 4.3, ARNT TACC3 PPI -1.9, CAL PDZ FP-2 -0.6, Tn6 DDE FP 3.6, GRK2 aptamer HTS 89.0*, GRK2 inh confirm 10.3 and Aptamer quench SP 100.8.
Screening Cc1cc(NC(=O)Nc2cccc(C(F)(F)F)c2)n(C)n1 returned CAL PDZ FP-1 -4.1, Tn7 DDE FP -0.1, ARNT TACC3 PPI -1.1, CAL PDZ FP-2 -2.2, Tn6 DDE FP -6.2, GRK2 aptamer HTS 74.0*, GRK2 inh confirm -1.7 and Aptamer quench SP 99.1.
COc1cc(OC)c(OC)cc1/C=N/NC(=O)CSc1ccccc1F was read as CAL PDZ FP-1 -0.2, Tn7 DDE FP -0.8, ARNT TACC3 PPI 9.3, CAL PDZ FP-2 -0.6, Tn6 DDE FP 4.7, GRK2 aptamer HTS 90.0*, GRK2 inh confirm 3.8 and Aptamer quench SP 94.6.
